Measurements collected from several papers.
Cell line: MCF7
Effect on: cell growth or viability

COc1ccc(-c2cc(-c3ccccc3Cl)c3c(=O)n(C)c(=O)n(C)c3n2)cc1 — IC50 (MTT; 48 h): 21.5 µM
C=CC(=O)Nc1cc(Nc2nccc(-c3cn(C)c4ccccc34)n2)c(OC)cc1N(C)CCN(C)C — IC50 (MTS; 72 h): 8.34 µM
COc1cc2ncnc(N(C)c3ccc4c(c3)/C(=C/c3ccccc3)C(=O)N4C)c2cc1OC (mixture of isomers) — IC50 (MTT): 9.38 µM
COc1cc2c3c(n(CCCn4ccnc4)c(=O)c2cc1OC)-c1nc2c(cc1C3=O)OCO2 — IC50 (72 h): 0.372 µM
Cc1ccc(-c2cc(-c3ccc(N(C)C)cc3)c3c(=O)n(C)c(=O)n(C)c3n2)cc1 — IC50 (MTT; 48 h): 15.8 µM
Cc1nc(Nc2ccc3c(c2)CC(=O)N3)c2ccccc2n1 — IC50 (MTT): 31.3 µM
COc1cc2c3c(n(CCCN4CCOCC4)c(=O)c2cc1OC)-c1nc2c(cc1C3=O)OCO2 — IC50 (72 h): 0.936 µM
COc1ccc(-c2cc(-c3cc(OC)ccc3OC)c3c(=O)n(C)c(=O)n(C)c3n2)cc1 — IC50 (MTT; 48 h): 19.8 µM
COc1cc2ncnc(Nc3ccc4c(c3)/C(=C/c3ccccc3)C(=O)N4C)c2cc1OC — IC50 (MTT): 7.84 µM
Cc1ccc(-c2cc(-c3c(Cl)cccc3Cl)c3c(=O)n(C)c(=O)n(C)c3n2)cc1 — IC50 (MTT; 48 h): 6.41 µM
Cc1ccccc1NC(=O)C=Cc1ccc(O)c(O)c1 — IC50 (MTT): 44.5 µM
Cc1nc(Nc2ccc3c(c2)C(C)(C)C(=O)N3C)c2ccccc2n1 — IC50 (MTT): 36.3 µM
COc1cc2c3c(n(CCCNC(C)C)c(=O)c2cc1OC)-c1nc2c(cc1C3=O)OCO2 — IC50 (72 h): 0.318 µM
CC1CCC(C(C)C)C(OC(=O)C=Cc2ccc(O)c(O)c2)C1 (centres unmarked) — IC50 (MTT): 28.6 µM
Cc1nc(N(Cc2ccccc2)c2ccc3c(c2)/C(=C/c2ccccc2)C(=O)N3Cc2ccccc2)c2ccccc2n1 (mixture of isomers) — IC50 (MTT): 0.89 µM
CC(C)CS(=O)(=O)NCc1cccc(-c2ccc3c(NC(=O)CC4CC4)n[nH]c3c2)c1 — IC50 (ATP luminescence; 48 h): 42 µM
COc1ccc(-c2cc(-c3cccc(Br)c3)c3c(=O)n(C)c(=O)n(C)c3n2)cc1 — IC50 (MTT; 48 h): 13.5 µM
Nc1ccccc1OC(=O)C=Cc1ccc(O)c(O)c1 — IC50 (MTT): 22.3 µM
Cc1nc(Nc2ccc3c(c2)/C(=C/c2ccccc2C)C(=O)N3)c2ccccc2n1 — IC50 (MTT): > 50 µM
Cc1ccc(-c2cc(-c3ccc(Cl)c(F)c3)c3c(=O)n(C)c(=O)n(C)c3n2)cc1 — IC50 (MTT; 48 h): 37 µM
